Data: ChEMBL document CHEMBL3352765, “Synthesis and evaluation of the cytotoxic activity of 1,2-furanonaphthoquinones tethered to 1,2,3-1H-triazoles in myeloid and lymphoid leukemia cell lines” (Eur J Med Chem, 2014)
Structures can show the parent of a compound that is named as a salt.

tested on: not listed separately; assay: Induction of hemolysis in lamb blood erythrocytes at 1000 uM incubated for 10 mins by microplate reader method; format: cell-based, Ovis aries, Erythrocyte; conditions: sheep, read-out: Activity
Method in brief: (§1)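 Fresh lamb erythrocytes were collected by centrifugation at 1500 rpm for 15 min and washed three times in PBS with 10 mM glucose, pH 7.4. They were used at 4 × 10⁸/well in triplicate, with compounds at a final 1000 µM and retests at 200 µM. After centrifugation at 13,000 rpm for 15 min, supernatant absorbance was read at 540 nm. Results are given as % of complete hemolysis from water osmotic shock.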

Row | SMILES | hemolysis at 10 min, 1000 µM [%]
1 | CCC(C)(O)c1cn(C2C3=C(OC2(C)C)c2ccccc2C(=O)C3=O)nn1 (stereo not given) | < 5
2 | COc1ccc(-c2cn(C3C4=C(OC3(C)C)c3ccccc3C(=O)C4=O)nn2)cc1 (stereo not given) | < 5
3 | CC1(C)OC2=C(C(=O)C(=O)c3ccccc32)C1n1cc(CCl)nn1 (stereo not given) | > 5
4 | CCCCCc1cn(C2C3=C(OC2(C)C)c2ccccc2C(=O)C3=O)nn1 (stereo not given) | < 5
5 | CC1(C)OC2=C(C(=O)C(=O)c3ccccc32)C1n1cc(CCCCl)nn1 (stereo not given) | < 5
6 | CCCCCCc1cn(C2C3=C(OC2(C)C)c2ccccc2C(=O)C3=O)nn1 (stereo not given) | < 5
7 | CC(=O)OCc1cn(C2C3=C(OC2(C)C)c2ccccc2C(=O)C3=O)nn1 (stereo not given) | < 5
8 | CC1(C)OC2=C(C(=O)C(=O)c3ccccc32)C1n1cc(-c2ccccc2)nn1 (stereo not given) | < 5

tested on: K562; assay: Cytotoxicity against human K562 cells after 48 hrs by Alamar blue assay; format: functional, cell-based; conditions: K562, 48 h
Method in brief: (§2)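 Cells were seeded and exposed to compounds for 48 h in total: K562 at 2.5 × 10⁴/well, KG1 at 5.0 × 10⁴/well. AlamarBlue was added 4 h (K562) or 6 h (KG1) before the end. Fluorescence was read at ex 560/em 590 nm. Triplicate wells at six or seven concentrations. Vehicle controls contained up to 1% DMSO and defined 100% survival. Readout was IC50.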

Row | SMILES | IC50 [µM]
9 | CC1(C)CC2=C(O1)c1ccccc1C(=O)C2=O [NOR-BETA-LAPACHONE] | 2.28
10 | CC1(C)OC2=C(C(=O)C(=O)c3ccccc32)C1N=[N+]=[N-] (stereo not given) | 1.58
11 | CCC(C)(O)c1cn(C2C3=C(OC2(C)C)c2ccccc2C(=O)C3=O)nn1 (stereo not given) | 1.39
12 | COc1ccc(-c2cn(C3C4=C(OC3(C)C)c3ccccc3C(=O)C4=O)nn2)cc1 (stereo not given) | 9.06
13 | CC1(C)OC2=C(C(=O)C(=O)c3ccccc32)C1n1cc(CCl)nn1 (stereo not given) | 1.38
14 | CCCCCc1cn(C2C3=C(OC2(C)C)c2ccccc2C(=O)C3=O)nn1 (stereo not given) | 2.68
15 | CC1(C)OC2=C(C(=O)C(=O)c3ccccc32)C1n1cc(CCCCl)nn1 (stereo not given) | 2.07
16 | CC(=O)OCc1cn(C2C3=C(OC2(C)C)c2ccccc2C(=O)C3=O)nn1 (stereo not given) | 8.35
17 | CC1(C)OC2=C(C(=O)C(=O)c3ccccc32)C1n1cc(-c2ccccc2)nn1 (stereo not given) | 14.4

tested on: not listed separately; assay: Cytotoxicity against human lymphocytes; format: cell-based; conditions: Lymphocyte

Row | SMILES | IC50 [µM]
18 | CC1(C)CC2=C(O1)c1ccccc1C(=O)C2=O [NOR-BETA-LAPACHONE] | > 22

tested on: MOLT-4; assay: Cytotoxicity against human MOLT4 cells after 48 hrs by Alamar blue assay; format: functional, cell-based; conditions: MOLT-4, 48 h
Method in brief: (§3)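 Cells seeded at 2.5 × 10⁴/well and exposed to compounds for 48 h in total. AlamarBlue was added before the end of the 48 h (CCRF-CEM 2 h, MOLT-4 6 h). Resorufin fluorescence was read at ex 560/em 590 nm. Triplicate wells at six or seven concentrations. Controls were cells with medium and up to 1% DMSO. IC50 is the concentration killing 50% of cells.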

Row | SMILES | IC50 [µM]
19 | COc1cccc2c1C(=O)c1c(O)c3c(c(O)c1C2=O)C[C@@](O)(C(=O)CO)C[C@@H]3O[C@H]1C[C@H](N)[C@H](O)[C@H](C)O1 [DOXORUBICIN HYDROCHLORIDE] | 0.07
20 | CC1(C)CC2=C(O1)c1ccccc1C(=O)C2=O [NOR-BETA-LAPACHONE] | 13.6
21 | CC1(C)OC2=C(C(=O)C(=O)c3ccccc32)C1N=[N+]=[N-] (stereo not given) | 3.64
22 | CCC(C)(O)c1cn(C2C3=C(OC2(C)C)c2ccccc2C(=O)C3=O)nn1 (stereo not given) | 1.98
23 | COc1ccc(-c2cn(C3C4=C(OC3(C)C)c3ccccc3C(=O)C4=O)nn2)cc1 (stereo not given) | 34.5
24 | CC1(C)OC2=C(C(=O)C(=O)c3ccccc32)C1n1cc(CCl)nn1 (stereo not given) | 0.48
25 | CCCCCc1cn(C2C3=C(OC2(C)C)c2ccccc2C(=O)C3=O)nn1 (stereo not given) | 2.28
26 | CC1(C)OC2=C(C(=O)C(=O)c3ccccc32)C1n1cc(CCCCl)nn1 (stereo not given) | 0.05
27 | CCCCCCc1cn(C2C3=C(OC2(C)C)c2ccccc2C(=O)C3=O)nn1 (stereo not given) | 2.17
28 | CC(=O)OCc1cn(C2C3=C(OC2(C)C)c2ccccc2C(=O)C3=O)nn1 (stereo not given) | 0.16
29 | CC1(C)OC2=C(C(=O)C(=O)c3ccccc32)C1n1cc(-c2ccccc2)nn1 (stereo not given) | 0.75

tested on: PBMC; assay: Cytotoxicity against normal human PBMC assessed as reduction in cell viability at 10 uM after 48 hrs by Alamar blue assay; format: functional; conditions: not given

Row | SMILES | Activity [%]
30 | CC1(C)OC2=C(C(=O)C(=O)c3ccccc32)C1n1cc(-c2ccccc2)nn1 (stereo not given) | 30

tested on: CCRF-CEM; assay: Cytotoxicity against human CCRF-CEM cells after 48 hrs by Alamar blue assay; format: functional, cell-based; conditions: not given; method in brief: as §3

Row | SMILES | IC50 [µM]
31 | COc1cccc2c1C(=O)c1c(O)c3c(c(O)c1C2=O)C[C@@](O)(C(=O)CO)C[C@@H]3O[C@H]1C[C@H](N)[C@H](O)[C@H](C)O1 [DOXORUBICIN HYDROCHLORIDE] | 0.15
32 | CC1(C)CC2=C(O1)c1ccccc1C(=O)C2=O [NOR-BETA-LAPACHONE] | 15.2
33 | CC1(C)OC2=C(C(=O)C(=O)c3ccccc32)C1N=[N+]=[N-] (stereo not given) | 3.18
34 | CCC(C)(O)c1cn(C2C3=C(OC2(C)C)c2ccccc2C(=O)C3=O)nn1 (stereo not given) | 3.57
35 | COc1ccc(-c2cn(C3C4=C(OC3(C)C)c3ccccc3C(=O)C4=O)nn2)cc1 (stereo not given) | 11.7
36 | CC1(C)OC2=C(C(=O)C(=O)c3ccccc32)C1n1cc(CCl)nn1 (stereo not given) | 0.67
37 | CCCCCc1cn(C2C3=C(OC2(C)C)c2ccccc2C(=O)C3=O)nn1 (stereo not given) | 27.6
38 | CC1(C)OC2=C(C(=O)C(=O)c3ccccc32)C1n1cc(CCCCl)nn1 (stereo not given) | 0.34
39 | CCCCCCc1cn(C2C3=C(OC2(C)C)c2ccccc2C(=O)C3=O)nn1 (stereo not given) | 7.3
40 | CC(=O)OCc1cn(C2C3=C(OC2(C)C)c2ccccc2C(=O)C3=O)nn1 (stereo not given) | 0.31
41 | CC1(C)OC2=C(C(=O)C(=O)c3ccccc32)C1n1cc(-c2ccccc2)nn1 (stereo not given) | 1.96

tested on: not listed separately; assay: Cytotoxicity against human KG1 cells after 48 hrs by Alamar blue assay; format: functional, cell-based; conditions: KG-1, 48 h; method in brief: as §2

Row | SMILES | IC50 [µM]
42 | CC1(C)CC2=C(O1)c1ccccc1C(=O)C2=O [NOR-BETA-LAPACHONE] | 17.2
43 | CC1(C)OC2=C(C(=O)C(=O)c3ccccc32)C1N=[N+]=[N-] (stereo not given) | 6.06
44 | CCC(C)(O)c1cn(C2C3=C(OC2(C)C)c2ccccc2C(=O)C3=O)nn1 (stereo not given) | 5.63
45 | COc1ccc(-c2cn(C3C4=C(OC3(C)C)c3ccccc3C(=O)C4=O)nn2)cc1 (stereo not given) | 76.2
46 | CC1(C)OC2=C(C(=O)C(=O)c3ccccc32)C1n1cc(CCl)nn1 (stereo not given) | 0.98
47 | CCCCCc1cn(C2C3=C(OC2(C)C)c2ccccc2C(=O)C3=O)nn1 (stereo not given) | 30
48 | CC1(C)OC2=C(C(=O)C(=O)c3ccccc32)C1n1cc(CCCCl)nn1 (stereo not given) | 0.93
49 | CCCCCCc1cn(C2C3=C(OC2(C)C)c2ccccc2C(=O)C3=O)nn1 (stereo not given) | 5.58
50 | CC(=O)OCc1cn(C2C3=C(OC2(C)C)c2ccccc2C(=O)C3=O)nn1 (stereo not given) | 9.58
51 | CC1(C)OC2=C(C(=O)C(=O)c3ccccc32)C1n1cc(-c2ccccc2)nn1 (stereo not given) | 12.8

tested on: PBMC; assay: Cytotoxicity against normal human PBMC assessed as reduction in cell viability at 10 times anti-leukemic IC50 after 48 hrs by Alamar blue assay; format: cell-based; conditions: not given
Method in brief: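 Gradient-isolated donor PBMCs (three donors), 5 × 10⁴/well in RPMI 1640 with 10% inactivated FBS. […] Viability was measured by AlamarBlue with 24 h dye incubation and fluorescence at ex 560/em 590 nm.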

Row | SMILES | Activity
52 | COc1cccc2c1C(=O)c1c(O)c3c(c(O)c1C2=O)C[C@@](O)(C(=O)CO)C[C@@H]3O[C@H]1C[C@H](N)[C@H](O)[C@H](C)O1 [DOXORUBICIN HYDROCHLORIDE] | > 80%
53 | CC1(C)CC2=C(O1)c1ccccc1C(=O)C2=O [NOR-BETA-LAPACHONE] | > 80%
54 | CC1(C)OC2=C(C(=O)C(=O)c3ccccc32)C1N=[N+]=[N-] (stereo not given) | > 80%
55 | CCC(C)(O)c1cn(C2C3=C(OC2(C)C)c2ccccc2C(=O)C3=O)nn1 (stereo not given) | Non-toxic
56 | COc1ccc(-c2cn(C3C4=C(OC3(C)C)c3ccccc3C(=O)C4=O)nn2)cc1 (stereo not given) | > 80%
57 | CC1(C)OC2=C(C(=O)C(=O)c3ccccc32)C1n1cc(CCl)nn1 (stereo not given) | Non-toxic
58 | CCCCCc1cn(C2C3=C(OC2(C)C)c2ccccc2C(=O)C3=O)nn1 (stereo not given) | > 80%
59 | CC1(C)OC2=C(C(=O)C(=O)c3ccccc32)C1n1cc(CCCCl)nn1 (stereo not given) | > 80%
60 | CCCCCCc1cn(C2C3=C(OC2(C)C)c2ccccc2C(=O)C3=O)nn1 (stereo not given) | > 80%
61 | CC(=O)OCc1cn(C2C3=C(OC2(C)C)c2ccccc2C(=O)C3=O)nn1 (stereo not given) | > 80%
62 | CC1(C)OC2=C(C(=O)C(=O)c3ccccc32)C1n1cc(-c2ccccc2)nn1 (stereo not given) | Non-toxic

tested on: PBMC; assay: Cytotoxicity against normal human PBMC assessed as reduction in cell viability after 48 hrs by Alamar blue assay; format: functional, cell-based; conditions: not given
Method in brief: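 PBMCs were isolated from healthy-donor buffy coats by density gradient centrifugation and seeded at 5.0 × 10⁴/well in RPMI 1640 with 10% inactivated FBS. Exposure was 48 h, with AlamarBlue added for the final 24 h. Fluorescence was read at ex 560/em 590 nm. Triplicate wells at six or seven concentrations. IC50 was derived against vehicle controls.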

Row | SMILES | IC50 [µM]
63 | CC1(C)OC2=C(C(=O)C(=O)c3ccccc32)C1n1cc(CCCCl)nn1 (stereo not given) | > 10

tested on: not listed separately; assay: Induction of hemolysis in lamb blood erythrocytes at 200 uM incubated for 10 mins by microplate reader method; format: cell-based, Ovis aries; conditions: sheep, erythrocyte; method in brief: as §1

Row | SMILES | Activity
64 | CC1(C)OC2=C(C(=O)C(=O)c3ccccc32)C1n1cc(CCl)nn1 (stereo not given) | Non-toxic

tested on: V79; assay: Cytotoxicity against Chinese hamster V79 cells; format: cell-based; conditions: Cricetulus griseus

Row | SMILES | IC50 [µM]
65 | CC1(C)CC2=C(O1)c1ccccc1C(=O)C2=O [NOR-BETA-LAPACHONE] | 13
